From PubChem
ARFGAP1 inhibitor = rat ARFGAP1 inhibition | Arfgap1-stimulated ARF1 GTP hydrolysis, GDP FP detection | actives 0.26% (n = 360,000) | Q62848 | inhibition, % at 16.5 µM | AID 651572;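 active means inhibition above a per-plate limit, mean inhibition of low control wells plus 3 SD, cut at about 25% in these data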;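 further: 0% = DMSO wells with enzyme and 100% = wells lacking Arfgap1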
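Material: rat Arfgap1 GAP domain (His6, aa 1-136), purified enzyme. Also added: human ARF1(Δ1-17)-GTP substrate. Compound dosing: 16.5 µM single point, 1.26% DMSO. Timing: enzyme reaction 120 min at 25 °C after 20 min preincubation. Signal: GDP detection by fluorescence polarization. Read-out basis: percent inhibition of GAP-stimulated GDP formation, scaled between DMSO and no-Arfgap1 medians.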
Calb FLC = affects C. albicans growth with fluconazole; actives 0.57% (n = 300,000); growth inhibition, % (test concentration not listed); C. albicans CaCi-2 + fluconazole, Alamar Blue growth, 48 h;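 active means growth inhibition above about 58% in most replicates, limit read from the data, passing the limit was not always enough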;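 further: all wells also contain fluconazole at 8 µg/ml as a sub-toxic cotreatment; 0% = median of DMSO wells and 100% = median of geldanamycin control wells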
VIM-2 inhibitor = blocks Pseudomonas aeruginosa VIM-2 metallo-beta-lactamase. inhibition, % at 5.6 µM. actives 0.89% (n = 290,000). purified VIM-2, nitrocefin hydrolysis, epi-absorbance fluorescence;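 active means inhibition above the mean of all tested compounds plus 3 SD, cutoff set per screening run, cut at about 7.5% in these data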;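 further: red hydrolysis product quenches plate fluorescence so inhibitors raise well fluorescence; 0% = enzyme with DMSO and 100% = DMSO without enzyme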
IMP-1 inh = inhibitors of Pseudomonas aeruginosa IMP-1 metallo-beta-lactamase. purified IMP-1, nitrocefin hydrolysis, epi-absorbance fluorescence. actives 0.45% (n = 290,000). inhibition, % at 5.6 µM. AID 1556;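 active means inhibition above the mean plus 3 SD of all compounds in the same screening run, cut at about 4.5% in these data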;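 further: 0% = IMP-1 with DMSO and 100% = DMSO wells lacking enzyme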
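Assay system: purified recombinant IMP-1 beta-lactamase. Input: IMP-1 0.2 nM before substrate addition. Buffer or medium: Zinc- and detergent-supplemented HEPES buffer, pH 7.1. Schedule: 25 °C, 15 min preincubation, 25 min reaction. Signal: Epi-absorbance fluorescence, 480 nm excitation, 530 nm emission. Evaluation: percent inhibition from optical density relative to buffer-blank wells.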
ASAP1 GAP inh = inhibitors of human ASAP1 ArfGAP activity; Q9ULH1; ASAP1-stimulated ARF1 GTP hydrolysis, GDP FP detection; inhibition, % at 16.5 µM; actives 0.19% (n = 360,000); in the data active means inhibition above about 25%;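 further: 0% = vehicle with enzyme and substrate and 100% = no enzyme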
Target sequence (Q9ULH1 325-724 limits assumed): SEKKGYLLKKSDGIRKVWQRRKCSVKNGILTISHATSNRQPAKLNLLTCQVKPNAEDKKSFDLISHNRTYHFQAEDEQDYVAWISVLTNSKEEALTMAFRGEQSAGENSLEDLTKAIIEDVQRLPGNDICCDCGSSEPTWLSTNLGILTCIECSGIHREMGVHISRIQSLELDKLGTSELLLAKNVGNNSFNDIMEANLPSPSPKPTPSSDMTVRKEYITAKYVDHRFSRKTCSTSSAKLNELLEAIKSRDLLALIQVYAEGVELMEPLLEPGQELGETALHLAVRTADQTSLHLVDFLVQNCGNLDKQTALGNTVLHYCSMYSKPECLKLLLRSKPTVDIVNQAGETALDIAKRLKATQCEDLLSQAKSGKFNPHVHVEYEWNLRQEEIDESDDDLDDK
PHOSPHO1 inh = blocks human PHOSPHO1 phosphatase activity; Q8TCT1; recombinant PHOSPHO1, absorbance phosphatase assay; inhibition, % at 13.3 µM; actives 1.1% (n = 290,000); in the data active means inhibition above about 60%
Target sequence (Q8TCT1 whole entry, looked up): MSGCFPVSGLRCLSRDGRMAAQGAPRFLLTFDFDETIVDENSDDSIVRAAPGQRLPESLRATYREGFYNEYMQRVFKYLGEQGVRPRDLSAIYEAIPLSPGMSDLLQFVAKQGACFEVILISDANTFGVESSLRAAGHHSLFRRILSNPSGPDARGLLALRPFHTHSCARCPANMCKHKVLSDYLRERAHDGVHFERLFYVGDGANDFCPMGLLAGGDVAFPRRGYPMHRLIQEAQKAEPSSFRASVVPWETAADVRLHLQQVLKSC
Starred values were filed as active, the others as inactive; ? = inconclusive; nt = not tested or not shown. Sampled rows, rich in hits. Any-hit rate of the full collection: about 2.6%.

SMILES | ARFGAP1 inhibitor | Calb FLC | VIM-2 inhibitor | IMP-1 inh | ASAP1 GAP inh | PHOSPHO1 inh
COc1cccc(-c2ncn(CCc3ccccc3OC)c2CC(C)C)c1 | -15.9 | nt | nt | nt | 9.0 | nt
CCC(=O)NC(=S)NNC(=O)c1ccccc1[N+](=O)[O-] | -7.9 | -7.0 | -1.2 | -3.4 | -1.5 | 64.6*
O=C(N/N=C/c1cccnc1)c1cccc(F)c1 | 5.8 | 4.3 | -2.2 | -4.2 | -8.1 | nt
CCCCn1c(-c2csc(CCC)c2)n[nH]c1=S | -14.3 | -4.9 | 0.6 | -2.7 | -12.2 | -33.3
Cc1cc(C(=O)CSc2nn3c(=O)c(C(C)(C)C)nnc3s2)c(C)n1-c1ccc(F)cc1 | -12.9 | -11.0 | 1.1 | 1.4 | -2.4 | 102.5*
COc1ccc(N(C(=O)C2COc3ccccc3O2)C(C(=O)NC2CCCCC2)c2ccccc2)cc1OC (stereo unspecified) | 4.8 | 40.4 | -4.1 | -3.7 | -7.6 | 4.1
CCOc1ccc2nc(N=NC3=C(O)CC(C)(C)CC3=O)sc2c1 | -5.2 | 89.5* | -4.7 | -4.0 | -6.6 | 8.6
CCN1/C(=C/c2ccc3ccccc3[n+]2CCCS(=O)(=O)[O-])C=Cc2cc(C)ccc21 | 6.7 | -3.6 | -2.2 | -4.4 | 5.7 | -113.1
CCN(CC)CCNC(=O)c1c(C)n(-c2ccccc2)c2cc(Br)c(OC)cc12 | -6.7 | 12.2 | 8.0* | -1.8 | -0.2 | 37.3
CCn1c(C)cc(/C=C2/NC(=O)N(Cc3ccccc3F)C2=O)c1C | 3.4 | -12.6 | -0.4 | -2.3 | -1.3 | 9.5
CCCn1c(Nc2nc3ccccc3n2C)nc2ccccc21 | 9.0 | 101.5* | -4.0 | -3.7 | 8.6 | 10.2
Cc1ccc(/C=N/Nc2ccnc3cc(Cl)ccc23)c(C)c1 | 17.3 | -7.0 | -2.0 | -3.0 | 9.2 | -8.7
O=C(NC1CCCCC1)C1CCN(S(=O)(=O)c2cccs2)CC1 | 9.9 | 2.3 | 2.7 | 4.8* | 13.9 | -1.6
O=C(CNC(=O)c1ccccc1)NCC(=O)OCc1ccccc1Cl | -13.3 | 2.5 | -1.0 | -3.6 | 6.9 | 60.0*
O=C(NCc1ccccc1F)C(=O)NCC1OCCCN1S(=O)(=O)c1cccs1 (stereo unspecified) | 12.4 | 5.9 | -1.5 | -3.1 | 6.5 | 75.4*
Cc1cc(S(=O)(=O)Nc2ccc(N(C)C)cc2)c(C)s1 | 9.2 | 2.5 | -0.6 | -2.6 | 0.7 | 66.6*
COC(=O)[C@]12CCCCC=C1N(Cc1ccco1)C(=O)[C@H](CC(=O)N1CCCCC1)C2 | -2.3 | nt | nt | nt | -0.6 | nt
N#CC1=C(S)N(c2ccccc2)C(c2ccc(-c3ccccc3Cl)o2)NC1=O (stereo unspecified) | -4.3 | 0.6 | 1.8 | 12.1* | 15.2 | -4.9
C[C@H]1[C@@H](c2ccccc2)Oc2ccc(Cl)cc2S(=O)(=O)N1Cc1ccc(Cl)cc1 | 0.5 | nt | nt | nt | -7.6 | nt
C[C@@H]1C=CCCO[C@]12C(=O)N(Cc1ccccc1C(F)(F)F)c1cccc(Br)c12 | -2.0 | nt | nt | nt | 2.4 | nt
O=C1NC[C@H](CCCCN2C[C@H](Cc3ccc(O)cc3)N(CCc3ccc(O)cc3)C(=O)C2=O)N(CC2CCCCC2)C1=O | 5.5 | nt | nt | nt | -0.7 | nt
Cc1ccc2c(c1)C(N1CCCC1=O)CC(c1ccco1)N2 (stereo unspecified) | 3.8 | -0.6 | -0.7 | -2.4 | -0.2 | 75.8*
O=C(CSc1nnc(-c2cccnc2)n1Cc1ccco1)c1ccc(Br)cc1 | 5.5 | ? | 1.1 | 2.1 | 5.3 | 25.8
CCn1ccc(C(=O)NCCCN2CCCC2=O)n1 | -1.1 | 0.9 | -6.7 | -5.9 | -3.1 | 65.4*
S=c1[nH]nc(-c2ccc3c(c2)OCO3)n1-c1ccccc1 | 3.0 | 24.4 | 11.2* | -3.6 | -7.0 | 11.6
SMILES | ARFGAP1 inhibitor | Calb FLC | VIM-2 inhibitor | IMP-1 inh | ASAP1 GAP inh | PHOSPHO1 inh
Cc1ccc(CN2CC34C=CC(O3)C(C(=O)NCc3ccc5c(c3)OCO5)C4C2=O)cc1 (stereo unspecified) | 13.7 | -15.1 | -0.1 | -2.2 | -3.3 | 52.4
Cc1ccccc1-n1c(-c2ccoc2C)n[nH]c1=S | 6.4 | ? | 8.6* | -3.4 | -4.8 | 14.1
O=C(CCCc1ccccc1)Nc1ccc(S(=O)(=O)N2CCOCC2)cc1 | -6.9 | -8.0 | -1.2 | -1.8 | 14.5 | 13.9
Cc1ccc(C2CC2c2n[nH]c(=S)n2-c2ccc(Cl)cc2)cc1 (stereo unspecified) | -0.8 | 21.3 | -6.3 | -6.3 | -8.9 | 73.8*
C[C@@H]1CN([C@H](C)CO)C(=O)c2ccccc2-c2ccccc2CO[C@@H]1CN(C)C(=O)Nc1ccccc1 | -4.0 | nt | nt | nt | -3.0 | nt
O=C(NNC(=O)c1cc2ccccc2cc1O)Nc1ccccc1F | 12.1 | 87.1* | -2.4 | -3.7 | -1.4 | 23.8
CC(=O)c1ccc(N2CCN(C(=O)c3cc4c(C)nc5ccccc5c4o3)CC2)cc1 | -1.6 | -0.6 | 0.1 | -1.3 | -8.3 | 18.5
c1cnc(SCCOc2ccc3c(c2)CCC3)nc1 | 2.7 | 101.0* | -2.9 | -3.4 | -0.9 | 9.5
CNC(=O)Nc1cc(C(F)(F)F)cc(C(F)(F)F)c1 | -2.2 | 85.8* | -2.4 | -4.1 | 14.0 | 38.6
C[C@H](CO)N1C[C@H](C)[C@@H](CN(C)C(=O)c2ccc(N3CCN(C)CC3)cc2)OCc2cn(nn2)CCCC1=O | 4.7 | nt | nt | nt | -12.1 | nt
COc1cc(-c2cnc3c(NC=O)cc(-c4ccsc4)cn23)cc(OC)c1OC | -9.8 | nt | nt | nt | 4.8 | nt
O=c1cc(Nc2ccc3c(c2)OCCO3)[nH]c(=O)n1-c1ccc(Br)cc1 | -10.1 | 2.5 | -5.0 | -2.6 | -4.4 | 4.9
COC(=O)Nc1nnc(-c2ccncc2)s1 | 9.5 | 13.4 | 0.6 | -4.1 | 2.8 | 62.3*
Cc1ccc(Cl)c2c1=NC(=O)C=2c1[nH]c(=S)[nH]c1O | -14.0 | 21.6 | 2.5 | 6.4* | -17.4 | -5.1
O=C(Nc1ccccc1)OC[C@@H]1CSCCS(=O)(=O)N1 | 2.0 | nt | nt | nt | 6.2 | nt
Clc1ccc(OCCn2ccnc2)c2ccccc12 | 17.5 | 100.6* | -2.1 | -4.3 | -5.7 | -40.9
O=S(=O)(c1cc(O)ccc1O)c1cccc2c(S(=O)(=O)c3cc(O)ccc3O)cccc12 | 24.7* | -0.2 | nt | nt | 21.9 | nt
CC1CCC/C(=C\Nc2ccc(O)cc2)C1=O (stereo unspecified) | -3.4 | 1.6 | -2.2 | -2.9 | 2.9 | 69.5*
CCc1cc(-c2n[nH]c(=S)n2CC)cs1 | -2.6 | -1.6 | -4.6 | -5.5 | 6.6 | 53.3
CC(=O)c1ccc(NC(=S)NCCc2ccc(S(N)(=O)=O)cc2)cc1 | -12.6 | 0.2 | 0.1 | -1.1 | -10.0 | 4.5
COCCCNC(=O)C1C2C=CC3(CN(Cc4ccc(C)cc4)C(=O)C13)O2 (stereo unspecified) | -3.1 | 10.7 | -4.2 | -4.2 | 5.4 | 60.1*
O=C(Nc1ccc(Cl)cc1)c1ccc2sc([C@@H]3O[C@H](CO)[C@@H](O)[C@H]3O)nc2c1 | -12.6 | nt | nt | nt | 7.4 | nt
CC(C)=C1C2CCC1C(C(=O)Nc1cc(C)cc(C)c1)C2C(=O)O (stereo unspecified) | 8.2 | -11.5 | 9.4* | -1.8 | 9.4 | 26.0
CCOc1cc2nc(-c3ccc(OC)c(OC)c3)nc(N3CC(C)OC(C)C3)c2cc1OC (stereo unspecified) | nt | -3.0 | -2.4 | -3.2 | nt | -5.2
